Assay results: article PMC7667002 (Drug Design, Development and Therapy, 2020)

What was measured:
[1] = In vivo pharmacokinetic study of VEN and ODV in rats with or without vonoprazan; design: species or system Sprague-Dawley rats; conditions: rat; for AUC(0-t) / AUC(0-inf) / CL/F / Cmax / MRT last / MRT inf / Tmax / Vd/F / half-life: male, Sprague-Dawley, plasma, po, 20 mg/kg, rat plasma, VEN 20 mg/kg oral; for CL/F: CLz/F; for MRT last: MRT(0-t); for MRT inf: MRT(0-∞); for Vd/F: Vz/F; for half-life: t1/2z
[2] = Stability of VEN and ODV in rat plasma under different storage conditions; type: in vitro ADME; conditions: for Stability, Accuracy RE (%): n = 6
[3] = Enzyme kinetics; type: in vitro ADME; conditions: rat, rat liver microsomes, pH 7.4
Summary of the method: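 Rat liver microsomes (1 mg/mL) were incubated in 100 mM potassium phosphate pH 7.4 with 10 mM NADPH and venlafaxine. After 5 min pre-incubation at 37°C, NADPH started a 30 min reaction, stopped with ice-cold acetonitrile containing diazepam internal standard. ODV formation was quantified by UPLC-MS/MS. Km came from nonlinear regression of velocity versus substrate concentration on duplicate or triplicate determinations.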

[4] = system: rat liver microsomes; experiment: Effect of vonoprazan on the metabolism of VEN; type: in vitro ADME; conditions: RLMs
Summary of the method: (§1)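 Male Sprague–Dawley rat liver microsomes were prepared by differential centrifugation (9000 × g, then 105,000 × g). After 5 min pre-incubation at 37°C, NADPH started a 30 min reaction, stopped with ice-cold acetonitrile. ODV was measured by UPLC-MS/MS against a diazepam internal standard, in triplicate, and analysed by Lineweaver–Burk plots with slope and intercept replots.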

[5] = system: venlafaxine O-demethylation (ODV formation) in rat liver microsomes; no CYP named; experiment: Effect of vonoprazan on the metabolism of VEN; type: in vitro ADME; conditions: rat, rat liver microsomes, pH 7.4, probe venlafaxine (VEN), 2-16 μM
Summary of the method: as §1

[6] = + vonoprazan 5 mg/kg oral, 7 days
[7] = + vonoprazan 20 mg/kg oral, 7 days
[8] = VEN 20 mg/kg oral + vonoprazan 5 mg/kg
[9] = VEN 20 mg/kg oral + vonoprazan 20 mg/kg
[10] = 4°C, 24h, high QC (VEN 300, ODV 60 ng·mL^−1)
[11] = 4°C, 24h, low QC (VEN 3, ODV 0.6 ng·mL^−1)
[12] = Room Temperature, 6h, high QC (VEN 300, ODV 60 ng·mL^−1)
[13] = Room Temperature, 6h, low QC (VEN 3, ODV 0.6 ng·mL^−1)
[14] = −80°C, 7 Days, high QC (VEN 300, ODV 60 ng·mL^−1)
[15] = −80°C, 7 Days, low QC (VEN 3, ODV 0.6 ng·mL^−1)

CN(C)CC(c1ccc(O)cc1)C1(O)CCCCC1 (stereo not shown) [ODV, O-desmethylvenlafaxine]
AUC(0-t) [1, 6]: 0.221 ± 0.0315 µg·h/mL
AUC(0-t) [1, 7]: 0.469 ± 0.0686 µg·h/mL
AUC(0-t) ([1]; without vonoprazan (control)): 0.155 ± 0.0367 µg·h/mL
AUC(0-inf) [1, 6]: 0.225 ± 0.0317 µg·h/mL
AUC(0-inf) [1, 7]: 0.492 ± 0.0798 µg·h/mL
AUC(0-inf) ([1]; without vonoprazan (control)): 0.161 ± 0.0435 µg·h/mL
CL/F [1, 6]: 90.4 L/h/kg
CL/F [1, 7]: 41.7 L/h/kg
CL/F ([1]; without vonoprazan (control)): 132 L/h/kg
Cmax [1, 6]: 0.0697 ± 0.0301 µg/mL
Cmax [1, 7]: 0.109 ± 0.0134 µg/mL
Cmax ([1]; without vonoprazan (control)): 0.0581 ± 0.0141 µg/mL
MRT last [1, 6]: 3.08 ± 0.48 h
MRT last [1, 7]: 3.92 ± 0.38 h
MRT last ([1]; without vonoprazan (control)): 2.82 ± 0.55 h
MRT inf [1, 6]: 3.28 ± 0.49 h
MRT inf [1, 7]: 4.44 ± 0.52 h
MRT inf ([1]; without vonoprazan (control)): 3.2 ± 1.16 h
Tmax [1, 6]: 0.95 ± 0.37 h
Tmax [1, 7]: 2.6 ± 0.55 h
Tmax ([1]; without vonoprazan (control)): 0.75 ± 0.18 h
Vd/F [1, 6]: 260 ± 41.5 L/kg
Vd/F [1, 7]: 142 ± 30.4 L/kg
Vd/F ([1]; without vonoprazan (control)): 374 ± 170 L/kg
half-life [1, 6]: 2.01 ± 0.36 h
half-life [1, 7]: 2.43 ± 0.75 h
half-life ([1]; without vonoprazan (control)): 2.05 ± 1.05 h
Increase of the metabolite (M. R.) compared with control group [1, 8]: 0.87 fold
Decrease of CLz/F compared with control group [1, 9]: 68.33%
Decrease of Vz/F compared with control group [1, 9]: 62.08%
Elevation of Cmax compared with control group [1, 9]: 0.88 fold
Elevation of Tmax compared with control group [1, 9]: 2.46 fold
Increase of AUC(0-∞) compared with control group [1, 9]: 2.05 fold
Increase of MRT(0-∞) compared with control group [1, 9]: 0.39 fold
Increase of the metabolite (M. R.) compared with control group [1, 9]: 1.34 fold
Stability, Accuracy RE (%) [2, 10]: 108.96%
Stability, Accuracy RE (%) [2, 11]: 112.11%
Stability, Accuracy RE (%) [2, 12]: 109.57%
Stability, Accuracy RE (%) [2, 13]: 107.58%
Stability, Accuracy RE (%) [2, 14]: 106.85%
Stability, Accuracy RE (%) [2, 15]: 105.72%

COc1ccc(C(CN(C)C)C2(O)CCCCC2)cc1 (stereo not shown) [VEN, Venlafaxine]
Km at 30 min [3]: 8.28 µM
AUC(0-t) [1, 6]: 0.689 ± 0.161 µg·h/mL
AUC(0-t) [1, 7]: 1.91 µg·h/mL
AUC(0-t) ([1]; without vonoprazan (control)): 0.26 ± 0.102 µg·h/mL
AUC(0-inf) [1, 6]: 0.694 ± 0.163 µg·h/mL
AUC(0-inf) [1, 7]: 1.92 µg·h/mL
AUC(0-inf) ([1]; without vonoprazan (control)): 0.261 ± 0.101 µg·h/mL
CL/F [1, 6]: 30 L/h/kg
CL/F [1, 7]: 11.5 L/h/kg
CL/F ([1]; without vonoprazan (control)): 87.6 L/h/kg
Cmax [1, 6]: 0.261 ± 0.11 µg/mL
Cmax [1, 7]: 0.525 ± 0.115 µg/mL
Cmax ([1]; without vonoprazan (control)): 0.127 ± 0.0415 µg/mL
MRT last [1, 6]: 2.44 ± 0.3 h
MRT last [1, 7]: 3.28 ± 0.52 h
MRT last ([1]; without vonoprazan (control)): 2.09 ± 0.18 h
MRT inf [1, 6]: 2.52 ± 0.43 h
MRT inf [1, 7]: 3.36 ± 0.56 h
MRT inf ([1]; without vonoprazan (control)): 2.12 ± 0.17 h
Tmax [1, 6]: 0.95 ± 0.37 h
Tmax [1, 7]: 2.6 ± 0.55 h
Tmax ([1]; without vonoprazan (control)): 0.7 ± 0.21 h
Vd/F [1, 6]: 62.1 ± 15.4 L/kg
Vd/F [1, 7]: 19.9 ± 7.19 L/kg
Vd/F ([1]; without vonoprazan (control)): 187 ± 130 L/kg
half-life [1, 6]: 1.48 ± 0.46 h
half-life [1, 7]: 1.28 ± 0.53 h
half-life ([1]; without vonoprazan (control)): 1.39 ± 0.32 h
Decrease of Clz/F compared with control group [1, 8]: 65.73%
Increase of Cmax compared with control group [1, 8]: 1.05 fold
Decrease of CLz/F compared with control group [1, 9]: 86.87%
Decrease of Vz/F compared with control group [1, 9]: 89.35%
Elevation of Cmax compared with control group [1, 9]: 3.12 fold
Elevation of Tmax compared with control group [1, 9]: 2.71 fold
Increase of AUC(0-∞) compared with control group [1, 9]: 6.37 fold
Increase of MRT(0-∞) compared with control group [1, 9]: 0.58 fold
Stability, accuracy range over three QC levels and three storage conditions ([2]; 4°C 24 hours, room temperature 4 hours, −80°C 7 days): 99.68–111.18%
Stability, Accuracy RE (%) [2, 10]: 106.95%
Stability, Accuracy RE (%) [2, 11]: 108.99%
Stability, Accuracy RE (%) [2, 12]: 102.08%
Stability, Accuracy RE (%) [2, 13]: 102.90%
Stability, Accuracy RE (%) [2, 14]: 105.33%
Stability, Accuracy RE (%) [2, 15]: 99.68%

CNCc1cc(-c2ccccc2F)n(S(=O)(=O)c2cccnc2)c1 [Vonoprazan]
Inhibition mechanism on VEN metabolism ([4]; competitive plus non-competitive): mixed inhibition
Ki’ (inhibition of VEN metabolism) ([4]; mixed inhibition, Lineweaver-Burk): 11.29 µM
Ki ([4]; read-out: Ki (inhibition of VEN metabolism), mixed inhibition, Lineweaver-Burk): 23.1 µM
IC50 at 30 min [5]: 5.54 µM
